High-throughput results as filed in PubChem BioAssay.
An excerpt weighted towards active compounds, which were near 4.2% of everything screened.
WT yeast gro inh = growth inhibition of WT yeast, mitochondrial fusion screen; mitochondrial fusion phenotypic screen, WT strain; inhibition, % at 10 µM; 2.1% of 190,000 active; in the data active means inhibition above about 58%; tested in S. cerevisiae
Rad51 HR inh = Rad51 (human) homologous recombination inhibition; Q06609; hRad51 DNA strand exchange, fluorescence dequenching; 0.085% of 200,000 active; inhibition, % at 10 µM; AID 1385;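 active means inhibition above 40% at the single screening dose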;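 further: 0% = DMSO control wells and 100% = blanks with heterologous ssDNA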
Target sequence (Q06609 whole entry, looked up): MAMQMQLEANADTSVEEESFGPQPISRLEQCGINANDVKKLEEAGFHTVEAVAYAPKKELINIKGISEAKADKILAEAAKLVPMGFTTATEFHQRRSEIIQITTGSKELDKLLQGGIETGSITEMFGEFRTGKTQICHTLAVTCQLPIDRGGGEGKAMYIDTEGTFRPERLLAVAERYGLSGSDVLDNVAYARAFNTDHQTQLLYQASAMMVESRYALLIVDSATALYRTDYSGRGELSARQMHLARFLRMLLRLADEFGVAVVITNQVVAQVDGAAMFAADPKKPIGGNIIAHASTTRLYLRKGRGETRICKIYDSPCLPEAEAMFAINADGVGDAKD
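Test system: preformed human Rad51 ssDNA filaments; also added: Donor/quencher-labelled 47-bp dsDNA substrate; doses: 10 µM final, single point; times: 37 °C 15-min filament assembly, 30-min compound preincubation, 15-min exchange; detection: FRET fluorescence dequenching, excitation 485 nm, emission 520 nm; read-out basis: Fluorescence-based percent inhibition, control- and blank-normalised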
KCC2 mod = modulates chloride dependent transport by human KCC2. Q9H2X9. KCC2 cells, thallium flux FluoZin-2 fluorescence. B-score of Tl+ flux slope (higher = more flux/activation; lower = inhibition) at 10 µM. 2.2% of 190,000 active. AID 1456;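 active means thallium flux slope and its plate-corrected score both differing from the plate sample mean at a set confidence after two filtering rounds, in either direction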;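 further: slope of fluorescence scaled to starting intensity during 10 to 20 s after thallium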
Ins promoter up = MIN6 insulin promoter up-regulation. 0.3% of 190,000 active. z-score at 5 µM. AID 1625. MIN6 insulin promoter-GFP reporter, high-content imaging; hits give high values;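 active means z-score above 3 at 5 µM with at least 500 cells counted in the well; inconclusive means wells under 500 cells, flagged as cytotoxic or low count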
SKKanGAS inh = SKKanGAS growth inhibition; S. pyogenes SKKanGAS, kanamycin growth, BacTiter-Glo, 6 h; inhibition, % at 7.5 µM; 1.3% of 300,000 active;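 active means mean replicate score, as percent of positive control median, at least 50; inconclusive means mean below 50 but one replicate at or above 50; inactive means mean and every replicate below 50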;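 further: strain carries kanamycin resistance gene driven by streptokinase promoter and grows in 40 µg/ml kanamycin; loss of luminescence reflects streptokinase promoter inhibition or plain growth inhibition; 0% = median of DMSO wells and 100% = positive control at its reference dose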
Autophagy HCS = alters autophagy in cells. MEF GFP-LC3 puncta imaging; test concentration mostly 10 µM. calls only at 10 µM (by protocol). 0.98% of 190,000 active;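 active means percentage of spot-positive cells more than 3 SD above its plate mean, without a fluorescence outlier flag or 80% toxicity; inconclusive means no clear call, values can overlap the other calls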;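 further: spot-positive cell cutoff set from DMSO-treated cells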
Numbers without * were called inactive; i = inactive; ? = inconclusive; nt = no result given; + = active, no number.

SMILES	WT yeast gro inh	Rad51 HR inh	KCC2 mod	Ins promoter up	SKKanGAS inh	Autophagy HCS
Cn1c(/C=N/Nc2nc3ccccc3[nH]2)nc2ccccc21	63.5	-14.3	-2	-1.21	-24.6	i
C=CCSc1nnc(NC(=O)c2cccc(S(=O)(=O)N3CCOCC3)c2)s1	-3.8	-4.0	nt	3.22*	6.3	i
Cc1ccccc1OCC(O)Cn1nnc2ccccc21 (stereo not drawn)	-10.4	-2.3	-1	-0.21	nt	+
S=C(NCCc1ccccc1)N/N=C/c1ccccc1Cl	63.6*	-3.7	2.48	0.2	-0.1	i
COc1ccccc1NC(=S)N(Cc1ccc(C)cc1)Cc1cccnc1	74.2*	8.5	-1.21	-1.33	12.3	i
CC(C)NC(=O)COc1coc(CN2CCN(c3ccccc3)CC2)cc1=O	nt	nt	nt	nt	3.4	nt
S=C(Nc1ccc(Oc2ccccc2)cc1)NC1CCCC1	61.9*	0.9	-1.69	-1.01	4.0	i
CCNC(=O)c1c(NC(=O)c2cc(-c3cc(C)ccc3O)n[nH]2)sc2c1CCCC2	-5.0	-5.9	0.273	-0.22	82.3*	i
COc1cnc(-c2ccccn2)nc1Oc1cccc(Cl)c1	14.1	-0.7	-1.74	nt	-9.8	i
Cc1cccc(C(=O)NNC2=C(C(=O)C(F)(F)F)CCC2)c1O	6.3	3.1	nt	0.26	104.4*	i
COc1cccc(-c2c(C(=O)N/N=C(\C)c3cccnc3)nnn2-c2nonc2N)c1	nt	nt	nt	nt	0.6	nt
Cc1c(O)cc2n(c1=O)-c1ccccc1C2(C)C	-23.1	3.2	1	nt	19.0	i
O=C(O)C1CCCN(S(=O)(=O)c2ccc(Br)s2)C1 (stereo not drawn)	-6.6	-5.9	1	-1.01	-0.3	i
COc1ccc(NC(=O)Cn2nnc(C(=O)NCCc3ccc(OC)c(OC)c3)c2N)c(OC)c1	-9.0	4.8	-0.00699	-0.78	-7.6	i
Cc1cccc(NC(=O)CS(=O)CC(=O)Nc2cnc3ccccc3c2)c1C (stereo not drawn)	nt	nt	nt	nt	1.2	nt
COc1ccccc1-c1nnc(NC(=O)c2ccc3c(c2)OCO3)s1	5.0	19.4	0.769	0.14	-7.4	+
CC[C@H]1OC(=O)[C@H](C)[C@@H](O[C@H]2C[C@@](C)(OC)[C@@H](O)[C@H](C)O2)[C@H](C)[C@@H](O[C@@H]2O[C@H](C)C[C@H](N(C)C)[C@H]2O)[C@](C)(O)C[C@@H](C)CN(C)[C@H](C)[C@@H](O)[C@]1(C)O	nt	-3.2	nt	nt	110.5*	nt
O=C(NCc1nc(-c2ccc(C(F)(F)F)cc2)no1)Nc1ccc(F)cc1F	nt	-2.2	-0.338	-0.12	-4.1	nt
O=C(Oc1cc2oc(=O)c3c(c2cc1Cl)CCCC3)c1cccs1	70.2*	5.3	0.218	-0.25	31.2	i
C=CCNC(=O)c1c2c(nc3ccccc13)-c1ccccc1CC2	1.2	10.5	-0.659	4.54*	-6.6	i
COc1ccc(/C=C2\CCc3ccccc3C2=O)cc1Cn1nc(C)cc1C	80.0*	3.1	0.0361	nt	13.2	i
Nc1nonc1C(=O)N/N=C/c1ccc(-c2ccc(Cl)c(C(=O)O)c2)o1	-6.4	7.5	-1.11	0.2	7.8	i
Fc1ccc(CNc2ncnc3c2cnn3-c2ccccc2)cc1	7.6	8.1	-0.876	-0.03	-1.3	+
Cc1nn(-c2ccccc2)c(Cl)c1/C=C1\SC(=S)N(CCCCCC(=O)O)C1=O	nt	14.2	-1.94	0.47	80.2*	nt
COc1ccc(S(=O)(=O)N2CCc3ccccc32)cc1C(=O)OCc1c(C)noc1C	19.4	-2.5	0.326	-0.88	3.1	i
SMILES	WT yeast gro inh	Rad51 HR inh	KCC2 mod	Ins promoter up	SKKanGAS inh	Autophagy HCS
N#CC1=C(N)N2C(=C(C#N)C1c1ccccc1)Sc1ccccc12 (stereo not drawn)	12.7	-13.8	nt	nt	-0.4	+
O=C(/C=C/c1ccc2ccccc2n1)c1cc(Cl)ccc1O	nt	-120.7	-0.265	2.63	3.2	nt
O=C(CCCN1C(=O)/C(=C\c2cccs2)SC1=S)Nc1cc([N+](=O)[O-])ccc1O	nt	nt	nt	nt	73.0*	nt
CCC(=O)Nc1ccc(C(=O)OCC(=O)c2ccc(C)c([N+](=O)[O-])c2)cc1	18.8	2.0	-0.211	3.37*	4.6	i
COc1ccccc1Nc1ncc(-c2cccs2)s1	16.7	10.9	3.12*	-0.51	7.5	i
Cc1ccc(SCC(=O)NC(=O)Nc2ccc3c(c2)OCCO3)cc1C	1.2	-6.3	0.256	0.1	2.7	i
COc1cc2c(cc1NC(=O)CSc1ccccc1)oc1ccccc12	5.4	nt	-0.329	-0.02	-14.4	i
Cc1cnc(NC(=O)c2c(O)c3cccc4c3n(c2=O)CCC4)s1	-0.2	-0.3	-0.594	-0.11	-3.6	i
COc1ccc2cc(/C=C3\SC(=S)NC3=O)c(N3CCOCC3)nc2c1	72.0*	-34.5	2	-0.19	39.7	i
CCOC(=O)C(NCCc1ccccc1F)(NC(C)=O)C(F)(F)F (stereo not drawn)	-16.1	3.5	0.547	-0.2	-0.8	i
Cc1cccc(N2C(=O)C(O)=C(C(=O)c3cccs3)C2c2cccc(Oc3ccccc3)c2)n1 (stereo not drawn)	nt	-6.1	-1.1	0.03	65.5*	nt
CCOC(=O)c1c(-c2ccccc2)csc1NC(=O)CCN1C(=O)c2ccccc2C1=O	-0.3	-1.9	1.38	-0.57	5.0	i
O=C(N1CCOCC1)N1CCN(C(c2ccccc2)c2ccccc2)CC1	95.1*	0.7	-0.226	-0.43	1.1	i
COc1ccc(CC(=O)Nc2nc(-c3ccc(F)c(F)c3)cs2)cc1	nt	nt	nt	nt	12.0	nt
Cc1ccc(S(=O)(=O)N2CCC(C(=O)N3CC(C)OC(C)C3)CC2)cc1 (stereo not drawn)	nt	nt	nt	nt	0.2	nt
O=C(Nc1nccs1)c1sc2ccccc2c1Cl	19.2	1.1	0.128	0.24	49.6*	i
COC(=O)Cc1c(C)nc2nc(NCc3ccccc3OC)[nH]n2c1=O	2.1	-0.2	0.445	4.27*	-4.6	i
C[C@H]1[C@H](C)CC[C@]2(C(=O)O)CC[C@]3(C)C(=CC[C@@H]4[C@@]5(C)CC[C@H](O)C(C)(C)[C@@H]5CC[C@]43C)[C@H]12	nt	-5.5	1.83	nt	106.7*	nt
CN(C)c1nc(Cl)nc(N(C#N)CCOc2ccccc2)n1	-18.3	16.6	-2.89	-0.42	5.5	i
Cc1cccc(CC(=O)N2CCCC2)c1	nt	nt	nt	nt	6.5	nt
CCOc1ccc(N2CC(C(=O)NC(C)C)CC2=O)cc1 (stereo not drawn)	59.8*	-5.8	-0.0268	nt	-1.8	i
Cc1onc(-c2ccccc2)c1C(=O)Nc1ccc(Br)cc1Cl	nt	nt	nt	nt	-6.5	nt
CC(NC(=O)C(=O)N/N=C\c1cccc([N+](=O)[O-])c1)c1ccccc1 (stereo not drawn)	3.8	-3.1	0.579	0.22	9.0	i
COc1ccc2c(c1OC)C(=O)OC2Nc1nc(-c2cccc([N+](=O)[O-])c2)cs1 (stereo not drawn)	nt	-0.8	-0.0278	-0.63	-1.1	nt
N#Cc1c(-c2ccccc2)nc(SCC(=O)Nc2ccccc2)[nH]c1=O	1.4	nt	-4.76*	-0.09	nt	i
COc1ccc2nc(NC(=O)c3ccc(NS(=O)(=O)c4cccs4)cc3)sc2c1	7.9	-12.2	-0.676	nt	63.4*	i
C/C(=N\NC(=S)NCCc1ccccc1)c1ccc(C#N)cc1	12.0	-0.2	0.51	-0.11	-1.7	i
